From PubChem BioAssay
Rows were chosen to be rich in hits. Some 1.4% of all compounds tested hit in one or more screens of this group.
IDE inh – human IDE inhibitors in live cells, primary screen, fluorescence polarization, HEK cells, FAbetaB substrate; AID 434962, 2010; inhibition, % at 5.59 µM; Insulin-degrading enzyme (Homo sapiens), P14735; FAbetaB cleavage; actives 0.41% (n = 320,000);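 active = percent inhibition above the average of all tested compounds plus 3 SD, set per screening campaign, cut at about 16% in these data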;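 also: IDE supplied by intact live HEK cells; FP after avidin binding of uncleaved biotin substrate so inhibition keeps polarization high; 0% = DMSO wells and 100% = 60 µM reference IDE inhibitor Ii1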
HNF4A DNA FP – change in binding of human HNF4A to DNA, primary screen, biochemical, fluorescence polarization, FITC-DNA; 1 h; Hepatocyte nuclear factor 4-alpha (Homo sapiens), P41235; AID 1224865, 2016; actives 0.3% (n = 360,000); activity change, % at 10 µM; in the data active = activity change above about 30%, passing the limit was not always enough
Target sequence (P41235 whole entry, looked up): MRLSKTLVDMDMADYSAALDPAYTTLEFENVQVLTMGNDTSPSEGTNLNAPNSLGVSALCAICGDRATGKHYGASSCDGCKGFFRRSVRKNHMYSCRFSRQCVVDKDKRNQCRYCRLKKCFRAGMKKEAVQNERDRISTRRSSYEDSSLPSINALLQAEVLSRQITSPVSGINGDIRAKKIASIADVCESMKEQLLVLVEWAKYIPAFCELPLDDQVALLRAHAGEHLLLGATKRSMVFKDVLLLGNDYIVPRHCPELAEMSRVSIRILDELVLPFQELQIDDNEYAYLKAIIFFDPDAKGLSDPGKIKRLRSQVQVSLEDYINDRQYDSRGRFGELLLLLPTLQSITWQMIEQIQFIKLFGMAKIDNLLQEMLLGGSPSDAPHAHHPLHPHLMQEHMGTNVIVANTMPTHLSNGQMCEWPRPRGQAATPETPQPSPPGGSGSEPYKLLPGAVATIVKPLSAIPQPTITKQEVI
TPT1 inhibitor – Candida albicans TPT1 enzyme inhibitors, primary screen, biochemical, fluorescence polarization; recombinant caTPT1, FP RNA substrate dephosphorylation; actives 0.81% (n = 300,000); tRNA 2'-phosphotransferase TPT1 (Candida albicans SC5314); inhibition, % at 5 µM;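 active = inhibition above the mean of all tested compounds plus 3 SD, set per screening campaign, cut at about 24% in these data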;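 also: plate controls were DMSO alone for no effect and ferristatin control at 100 nM for full effect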
IDE act – human IDE activators in live cells, primary screen, fluorescence polarization, HEK cells, FAbeta-B substrate | FAbeta-B cleavage; 0% vehicle, 100% cell-free pure enzyme wells | activation, % at 5.96 µM | actives 0.073% (n = 340,000) | AID 493087, 2011;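 active = activation above the mean of all tested compounds plus 3 SD, set per screening campaign, cut at about 17% in these data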
CSN inh – inhibitors of CSN-mediated cullin deneddylation, primary screen, biochemical, fluorescence polarization, uHTS; Purified CSN, SCF-Nedd8-OG deneddylation; COP9 signalosome complex subunit 5 (Homo sapiens), Q92905; inhibition, % at 12.5 µM; actives 0.38% (n = 360,000);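 active = pattern-corrected inhibition above about 35%, with an unprinted fluorescence ratio check between 0.5 and 1.5, limit read from the data, passing the limit was not always enough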;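 also: 0% = enzyme with substrate and 100% = substrate without enzyme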
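Assay system: HEK293T-derived human Csn5 enzyme; quantity: 0.24 nM enzyme; medium: Tris/NaCl/DTT buffer, pH 7.5; also added: substrate SCFSkp2-Nedd8OG, 10 nM; doses: 12.5 µM compound; schedule: 90 min reaction at room temperature; signal: FP; read-out: % inhibition of substrate cleavage by Csn5; benchmarks: substrate-only high control, full reaction low control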
TPT1 inh confirm – Candida albicans TPT1 inhibitors, confirmation, biochemical, fluorescence polarization, triplicate | shares compounds with TPT1 inhibitor | inhibition, % at 5 µM | recombinant caTPT1, RNase T1 coupled | actives 74% (n = 2,400);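 active = inhibition above the primary screen limit, the mean inhibition of all tested compounds plus 3 SD, cut at about 25% in these data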
RNase T1 counter – RNase T1 inhibitors, counter-screen for TPT1 inhibitor project, biochemical, fluorescence polarization. shares compounds with TPT1 inhibitor. RNase T1 cleavage, 1536-well. inhibition, % at 5 µM. actives 83% (n = 2,400). AID 2153, 2009;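 active = inhibition above the solvent-only control well mean plus 3 SD, limit set per screening run, cut at about 23% in these data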;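 also: plate controls were DMSO wells with enzyme for no effect and wells without RNase T1 for full effect; inhibitors block cleavage so intact labeled substrate keeps polarization high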
Target sequence (P00651 whole entry, looked up): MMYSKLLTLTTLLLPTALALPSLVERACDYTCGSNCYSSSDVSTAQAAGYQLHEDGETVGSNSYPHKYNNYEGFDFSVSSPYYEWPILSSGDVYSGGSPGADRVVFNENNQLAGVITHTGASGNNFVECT
Starred values were filed as active, the others as inactive; x = not tested or not shown.

SMILES | IDE inh | HNF4A DNA FP | TPT1 inhibitor | IDE act | CSN inh | TPT1 inh confirm | RNase T1 counter
CC(=O)Nc1ccc(NC(=O)C(C)Oc2ccc(Cl)cc2Cl)cc1 (stereo not drawn) | -1 | 4 | 0 | 6 | -2 | x | x
CN(C)CCNC(=O)/C(=C/c1ccc(-c2ccc(Cl)cc2)o1)NC(=O)c1ccccc1 | 2 | -2 | 41* | 1 | -10 | 8 | 12
N#Cc1cnc(SCCc2ccccc2)nc1N | 5 | 17 | 39* | -4 | 7 | 32* | 42*
Oc1cccc(Nc2c3ccccc3nc3ccccc23)c1 | -5 | -3 | 54* | 0 | -5 | 4 | 11
Cc1ccc(C(=O)OCC(=O)N(C)c2ccccc2)c(C)c1 | 9 | 1 | -4 | -1 | 0 | x | x
Cc1cc2oc(=O)cc(CN3CCCCC3C)c2cc1C (stereo not drawn) | 5 | 4 | 6 | 4 | 1 | x | x
O=C1NC(=S)NC1=Cc1ccc(O)cc1 | x | 12 | x | -2 | 7 | x | x
O=C1NC(=S)N/C1=C\c1ccc(N2CCOCC2)cc1 | 2 | 16 | 26* | 3 | 7 | 26* | 33*
C[C@@H](NC(=O)[C@@H]1CCCN1C(=O)[C@@H]1CCCN1C(=O)c1cccs1)c1ccccc1 | x | -2 | x | x | -3 | x | x
C[C@@H](NC(=O)/C(C#N)=C/c1ccc(O)c(O)c1)c1ccccc1 | 5 | 0 | 8 | 4 | -1 | x | x
COC(=O)C[C@H]1C=C[C@H](NC(=O)Nc2ccccc2F)[C@@H](CO)O1 | x | -1 | x | x | 0 | x | x
C=CCN1C(=O)S/C(=C\c2ccc(N3CCOCC3)cc2C)C1=O | 2 | 22 | 66* | 2 | 10 | 54* | 66*
O=C(c1ccc(-c2ccc([N+](=O)[O-])cc2)o1)N1CCCC(C(F)(F)F)C1 (stereo not drawn) | 1 | 6 | 25* | -1 | -3 | 13 | 19
Cc1cccc(/N=C/c2sc3ccccc3c2O)n1 | 1 | 2 | 85* | 3 | 4 | 29* | 40*
C=C(C)c1cccc(C(C)(C)NC(=O)NCC2CCCO2)c1 (stereo not drawn) | -2 | 2 | 25* | 5 | 4 | 8 | 9
CCn1c(SCC(=O)c2c[nH]c3ccccc23)nnc1-c1cccs1 | 4 | 19 | 25* | -3 | 15 | 25* | 35*
COc1ccccc1NC(=O)CSc1nc(N)c(C#N)cc1C#N | -6 | 20 | 32* | x | 7 | 39* | 50*
CCc1cc2c(SCc3nc4sc(C(C)=O)c(C)c4c(=O)[nH]3)ncnc2s1 | 7 | 35 | 37* | -3 | 17 | 33* | 50*
O=C(O)c1ccccc1SCC(=O)N1CCc2ccccc21 | 4 | -2 | 139* | 3 | -1 | 1 | 4
Cc1cccc(/C=C/C(=O)c2cc(Br)ccc(=O)c2O)c1 | 1 | 2 | 21 | 0 | 25 | x | x
CCCCC(=O)Nc1ccc(NC(=O)c2ccc([N+](=O)[O-])cc2)cc1OC | 0 | -1 | 1 | 3 | -7 | x | x
COc1ccc(CN2CCN(Cc3cc(=O)oc4cc(C)ccc34)CC2)c(OC)c1OC | 1 | 1 | 26* | -3 | 0 | 10 | 13
COc1cc(/C=C(\C#N)c2nc3ccccc3s2)ccc1OCC(=O)Nc1ccccc1 | 28* | 33* | 60* | 1 | 40* | 32* | 44*
CN(C)C(=O)CN1C(=O)NC2(CCc3ccccc32)C1=O (stereo not drawn) | 7 | 0 | -2 | 2 | 1 | x | x
Cc1nnc(-c2cccc(Br)c2)c2cn(-c3cccc(Br)c3)nc12 | 7 | 125 | 47* | 1 | -24 | 79* | 84*
SMILES | IDE inh | HNF4A DNA FP | TPT1 inhibitor | IDE act | CSN inh | TPT1 inh confirm | RNase T1 counter
CCc1ccc(/C=C/C(=O)c2cc(Br)ccc(=O)c2O)cc1 | -1 | -1 | 25* | 2 | 25 | 25* | 33*
O=C(c1ccc(O)cc1)c1ccc(O)cc1O | 1 | -2 | -2 | 5 | -3 | x | x
CC(=O)OCC1CC(COC(C)=O)C(COC(C)=O)CC1COC(C)=O (stereo not drawn) | x | -4 | x | -2 | 1 | x | x
O=C1NC(=S)N/C1=C/c1cc([N+](=O)[O-])ccc1O | -4 | -2 | 43* | -5 | 8 | 43* | 52*
CN(C)c1nc(C#N)nc(N2CCOCC2)n1 | 0 | -2 | -3 | 9 | -1 | x | x
O=c1nc(/C=C/c2cc([N+](=O)[O-])ccc2Cl)cc(C(F)(F)F)[nH]1 | 9 | -3 | -3 | 4 | 26 | x | x
COc1ccc(CCN2Cc3c(cccc3[N+](=O)[O-])C2=O)cc1OC | 1 | -2 | 30* | 5 | 3 | 7 | 8
Cc1cc(C=O)c(C)n1-c1cccc(C(=O)O)c1 | 4 | -9 | 0 | -3 | 9 | x | x
O=c1c2ccccc2sn1-c1ccc(Cl)cc1 | x | 0 | x | x | 0 | x | x
CC(=O)c1cccc(-c2ccnc3c2CC(C(=O)NCC2CCOCC2)O3)c1 (stereo not drawn) | x | -2 | x | x | -6 | x | x
C/C(=N\NC(=O)c1ccncc1)c1cc2ccccc2oc1=O | -1 | 2 | 5 | 4 | 2 | x | x
O=C(O)C(Cc1ccccc1)N1C(=O)/C(=C/C=C/c2ccco2)SC1=S (stereo not drawn) | x | -34 | x | -12 | 77 | x | x
CCCCN1C2CCCC1CC(NC(=O)c1cccc(Cl)c1)C2 (stereo not drawn) | 6 | 4 | 5 | -3 | 4 | x | x
CCN(CC)c1ccc2cc(-c3nc4ccccc4n3C)c(=O)oc2c1 | 14 | 9 | 81* | -35 | 11 | 81* | 85*
CCNC(=O)C1(C)CCN(C(=O)c2cccc3ccccc23)C1 (stereo not drawn) | x | -7 | x | x | -2 | x | x
OCCC1CN(C2CCC2)CCN1Cc1ccc(F)c(F)c1 (stereo not drawn) | 4 | -9 | -2 | 3 | -1 | x | x
CC(=O)c1ccc(C(=O)Nc2sc3c(c2C(N)=O)CCN(Cc2ccccc2)C3)cc1 | 7 | 71 | 132* | -6 | 44 | 140* | 141*
